# Sampled rows, rich in hits. Any-hit rate of the full collection: about 4.9%.
# STAT3 act = STAT3 signaling activation. U3A cells, IL-6 STAT3-luciferase reporter, luminescence; 100% = signal with IL-6 EC80 alone. activation (% of control), % at 5.6 µM. 190,000 compounds, 0.91% hits;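 active = activation above the screen-wide mean of compound activation plus 3 SD, cut at about 130% in these data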;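 also: 0% = background luminescence of wells with medium and substrate only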
#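 System – human U3A cells carrying STAT3-luciferase construct · Probe or stimulus – Interleukin-6, 33 ng/mL · Schedule – compound 1 h, then IL-6 6 h at 37 °C · Signal – luminescence from STAT3-driven luciferase reporter · Evaluation – percent of IL-6-only median luminescence · Benchmarks – IL-6-only high control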
# STAT1 inh = reduces IFN-gamma driven STAT1 reporter signal. NIH 3T3 STAT1-luciferase reporter, luminescence. inhibition, % at 5.5 µM. 200,000 compounds, 0.35% hits;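 active = inhibition above a set limit, the mean inhibition across all tested compounds plus 3 SD, cut at about 34% in these data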;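 also: 0% = IFN-gamma with DMSO and 100% = IFN-gamma with 300 µM nifuroxazide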
# NF-kB neuron act = compounds increasing NF-kB expression in human neuronal cells; NF-kB reporter expression; stronger effect = higher value; fold change at 12.5 µM; 190,000 compounds, 1.6% hits; AID 1239; in the data active = fold change above about 3.3
# APP 5'UTR act = APP 5'UTR luciferase reporter activation. AID 1276. activation, % at 2 µM. SH-SY5Y APP 5'UTR luciferase reporter, luminescence; zero percent = DMSO vehicle wells. 190,000 compounds, 1% hits;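 active = activation above a set limit, based on mean plus 3 SD of controls, cut at about 140% in these data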
# STAT3 blocker = inhibitors of IL-6 induced STAT3 signaling. U3A cells, IL-6 STAT3-luciferase reporter, luminescence; host cell line lacks STAT1. inhibition, % at 5.5 µM. 190,000 compounds, 0.89% hits. AID 862;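 active = inhibition above the mean inhibition across all screened compounds plus 3 SD, cut at about 44% in these data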;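 also: 0% = DMSO only wells and 100% = 100 µM nifuroxazide control wells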
# STAT1 act = increases IFN-gamma driven STAT1 reporter signal | NIH 3T3 STAT1-luciferase reporter, luminescence; 100% = IFN-gamma alone, no compound | AID 932 | 200,000 compounds, 2.6% hits | activation (% of control), % at 5.5 µM;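 active = activation above the screen-wide mean activation plus 3 SD, cut at about 130% in these data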;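 also: raw ratio to IFN-gamma control signal so 100% means no change and 0% no light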
# Active calls of the source: *; . = no result shown.
SMILES,STAT3 act,STAT1 inh,NF-kB neuron act,APP 5'UTR act,STAT3 blocker,STAT1 act
COc1cccc(/C=N/N2CCN(c3ccccc3OC)CC2)c1,88,-35,1.9,32,22,135*
Cc1noc(C)c1CSCC(=O)OCc1nc2ccccc2c(=O)n1CC#N,105,4,1,1,1,95
Clc1ccc2nc(N3CCN(c4ccccc4)CC3)sc2c1,98,-40,3.5*,27,5,137*
Brc1ccc(-c2ncc(-c3ccccc3)cn2)cc1,97,-43,5.7*,31,11,139*
CC(NCc1ccc(-c2ccccc2)cc1)C(O)c1ccccc1 (stereo not drawn),101,-3,0.84,-4,-3,103
O=C(NC1CCCCC1)C(c1ccc2ncccc2c1)N(Cc1ccccc1)C(=O)c1cccs1 (stereo not drawn),113,36*,0.76,-7,-4,83
COc1ccc2nc(SCC(=O)Nc3nccs3)[nH]c2c1,92,-10,1.2,3,15,107
CCCOc1ccc(/C=N/Nc2ccccn2)cc1OC,101,-51,2.4,118,1,148*
Fc1ccc(-c2cnn3c(-c4ccncc4)ccnc23)cc1,74,-54,6.4*,199*,37,148*
CCCCN(CCCC)CCNC(=O)CSCc1ccc(C)cc1,95,7,0.84,3,9,93
Cc1ccc(NC(=S)Nc2cccnc2)c(S(=O)(=O)N2CCCCC2)c1,96,7,0.89,-10,12,94
COc1ccc(Nc2cnn(-c3nc4ccccc4s3)c(=O)c2Cl)cc1,89,5,1.9,-19,11,96
O=c1[nH]c2ccccc2cc1-c1nnn(-c2ccc(F)cc2)n1,.,-25,1.9,91,.,125
O=C(CSC1=NCCS1)N1CCc2ccccc21,108,-29,3.5*,85,-4,127
COc1ccc(-c2noc(-c3ccoc3C)n2)cc1OC,93,-46,3.6*,61,14,143*
CCN1/C(=N\N)c2cccc3cccc1c23,100,-10,1.1,10,5,106
CCOC(=O)c1c(NC(=O)COc2cccc3c2CCN(C)C3=O)sc2c1CCC2,95,-3,0.52,-7,8,103
O=C(N/N=C/c1cccc([N+](=O)[O-])c1)c1cccs1,98,-19,1.5,43,3,117
COc1ccc(NC(=O)c2cc(-c3cccs3)on2)cc1OC,94,-9,1.5,15,11,109
O=[N+]([O-])c1ccc2c(c1)nc1n2CCN(C2CCCCC2)C1,104,-47,.,91,2,144*
O=C(CCCOc1ccc(Cl)cc1)N1CCOCC1,96,-4,1.2,17,10,104
Cc1ccc(/C(N)=N/OC(=O)c2ccc(Cl)cc2Cl)cc1,106,-45,1.6,154*,-10,140*
COCC(=O)Nc1ccc(OC)c(Cl)c1,99,5,1,-1,6,93
CCOC(=O)Cc1nc(-c2cccc(C(F)(F)F)c2)no1,97,-3,1,37,10,101
CCOc1ccc2nc(N3C(=O)/C(=C/c4ccccc4)NC3=S)sc2c1,110,-41,1.9,37,-12,137*
SMILES,STAT3 act,STAT1 inh,NF-kB neuron act,APP 5'UTR act,STAT3 blocker,STAT1 act
CN(CCc1ccccn1)C(=O)CCc1nnc(CCCc2ccccc2)o1,103,-38,2.3,2,-1,133*
CCN(CC)C(=O)c1cc(C(C)(C)C)c(O)c(C(C)(C)C)c1,91,1,1.4,0,11,99
COc1cccc2cc(NC(=O)C3CCCCC3)c(=O)oc12,106,-34,2.6,13,-2,131*
Cc1ccc(-c2csc(NC(=O)C3=COCCO3)n2)cc1,97,-39,2.2,73,-1,136*
COc1cc(NC(=O)c2ccc3c(c2)OCCO3)ccc1NC(=O)c1cccs1,84,-10,0.74,12,21,108
COc1ccc(NC(=O)c2cc3ccccc3o2)cc1,105,-48,5.3*,138*,1,146*
CC(C)CC1c2[nH]c3ccccc3c2CCN1C(=O)c1cnccn1 (stereo not drawn),171*,-52,3,90,-61,146*
Cc1oc(C2CC2)cc1C(=O)O,104,3,1.1,-6,-5,97
COc1ccccc1N=c1sc2ccccc2n1C,99,-1,1.1,4,4,101
COc1ccc(C)cc1S(=O)(=O)Nc1ccc2c(c1)OCO2,103,2,1.2,8,-1,97
N=C1SCC(=O)N1c1nc(-c2ccccc2)cs1,98,-55,1.6,-7,9,150*
CC(C)(C)c1ccc(-c2nnc(SCC(=O)NC3CCS(=O)(=O)C3)n2N)cc1 (stereo not drawn),104,-3,1.2,5,0,103
COCCCNC(=O)COc1ccc(Br)cc1Cl,104,-44,2.2,17,-2,139*
CC(C)=CC(=O)OCc1cc([N+](=O)[O-])cc2c1OCOC2,123,-46,0.91,43,-22,138*
COc1ccc(C(=O)NCC(=O)OCC(=O)Nc2cc([N+](=O)[O-])ccc2F)cc1,93,1,0.95,-3,15,97
CN(C)c1ccc(NC(=S)c2ccccn2)cc1,16,68*,1.6,58,98*,40
Cc1ccc2nc(-c3ccc(SCC(=O)Nc4nc(C)cs4)nc3)[nH]c2c1,111,-52,1.6,149*,-16,146*
O=C(Nc1ccccc1)c1ccc(CSc2ccccn2)cc1,79,-36,3.3,197*,28,133*
COc1ccc(/C=C/C(=O)c2ccc3c4c(cccc24)CC3)cc1OC,104,-5,0.84,14,-7,104
CC(=O)n1c2c(c3ccccc31)OC(N)=C(C#N)C2c1ccc(C(C)C)cc1 (stereo not drawn),165*,-32,0.61,48,-73,129*
CCCn1c(NC(=O)c2ccc(C)cc2)nc2ccccc21,104,-15,1.2,18,0,114
CC1CC(CCC(=O)NC(=S)Nc2ccc(S(N)(=O)=O)cc2)C(=O)O1 (stereo not drawn),102,-8,1.4,8,6,108
COCCOC(=O)c1[nH]c2c(c1C)C(=O)CC(c1ccccc1)C2 (stereo not drawn),110,-14,3.8*,-92,-8,113
O=C(NC(NNc1ccc([N+](=O)[O-])cc1)(C(F)(F)F)C(F)(F)F)c1ccccc1Cl,98,10,1,-11,8,91
COc1ccc(C(=O)Nn2c(SCC(=O)NCc3ccccc3)nc3ccccc3c2=O)cc1,67,6,0.63,66,42,94
O=C(Oc1c(CN2CCOCC2)cc(Cl)c2cccnc12)c1ccccc1Cl,96,2,1.7,-53,5,99
CCc1ccc(NC(=O)COc2ccc(F)cc2C(=O)c2cnn(-c3ccccc3)c2)cc1,133,-33,1.2,49,-46,130*

# Screening results as filed in PubChem.
